Measured values reported in ChEMBL document CHEMBL4052626, “Identification of thiazolo[5,4-d]pyrimidine derivatives as potent antiproliferative agents through the drug repurposing strategy” (Eur J Med Chem, 2017).
pIC50: −log10 of the molar value. Calls of active or inactive are those of the source. No cut-off for these calls is given here.

Legend:
[1] = test system: NCI-H1650; assay: Antiproliferative activity against human NCI-H1650 cells after 72 hrs by MTT assay; format: functional, cell-based; conditions: NCI-H1650, 72 h
Procedure, shortened: (§1)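 Cells in exponential growth were plated at 3,000 per well and left 24 h. Medium was then replaced with fresh medium holding graded compound concentrations, and incubation ran 72 h. Viability was read by MTT at 570 nm.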

[2] = test system: HGC-27; assay: Antiproliferative activity against human HGC27 cells after 72 hrs by MTT assay; format: functional, cell-based; conditions: HGC-27, 72 h; procedure, shortened: as §1
[3] = test system: MGC-803; assay: Antiproliferative activity against human MGC803 cells after 72 hrs by MTT assay; format: functional, cell-based; conditions: MGC-803, 72 h; procedure, shortened: as §1
[4] = test system: MGC-803; assay: Induction of apoptosis in human MGC803 cells at 2 uM after 24 hrs by annexin V-FITC/propidium iodide staining-based assay (reference value: 2.3%); format: functional
[5] = test system: MGC-803; assay: Antiproliferative activity against human MGC803 cells assessed as reduction in colony formation at 3 uM after 9 days by crystal violet staining-based clonogenic assay relative to control; format: functional; conditions: MGC-803, 216 h
Procedure, shortened: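 MGC803 were seeded at 1000 cells/well, allowed 24 h, then given fresh medium with graded compound concentrations for 9 days. Cells were PBS-washed, fixed in 4% paraformaldehyde and stained with 0.1% crystal violet. A colony was counted as >10 cells. Inhibition rate = (1 − treated count/control count) × 100%. Run in triplicate.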

[6] = test system: MGC-803; assay: Induction of apoptosis in human MGC803 cells assessed as increase in cleaved caspase-3 protein levels at 1 to 5 uM after 24 by Western blot analysis; format: functional, cell-based
Procedure, shortened: (§2)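 After 24 h treatment at graded concentrations, MGC803 were lysed 30 min in RIPA buffer with protease inhibitors and spun at 12,000 rpm for 10 min at 4 °C. Protein was quantified by BCA, then run on SDS-PAGE and blotted to nitrocellulose. Membranes were blocked in 5% milk for 2 h, incubated with primary antibodies overnight at 4 °C, then secondary (1:5000) for 2 h. Detection was by ECL.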

[7] = test system: MGC-803; assay: Induction of apoptosis in human MGC803 cells at 1 uM after 24 hrs by annexin V-FITC/propidium iodide staining-based assay (reference value: 2.3%); format: functional
[8] = test system: MGC-803; assay: Induction of apoptosis in human MGC803 cells assessed as increase in cleaved caspase-9 protein levels at 1 to 5 uM after 24 by Western blot analysis; format: functional, cell-based; procedure, shortened: as §2
[9] = test system: MGC-803; assay: Induction of apoptosis in human MGC803 cells at 5 uM after 24 hrs by annexin V-FITC/propidium iodide staining-based assay (reference value: 2.3%); format: functional
[10] = test system: MGC-803; assay: Induction of apoptosis in human MGC803 cells assessed as cell rounding at 1 to 5 uM after 24 hrs by Hoechst 33258 staining-based fluorescence microscopic analysis; format: functional
Procedure, shortened: (§3)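 MGC803 were seeded at 2×10^5/well and allowed to adhere overnight. They were exposed to graded concentrations for 24 h, then stained with Hoechst 33258 for 30 min in the dark. Nuclear morphology was examined by fluorescence microscopy.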

[11] = test system: GES1; assay: Cytotoxicity against human GES-1 cells after 72 hrs by MTT assay; format: cell-based; conditions: GES1, 72 h; procedure, shortened: as §1
[12] = test system: MGC-803; assay: Induction of apoptosis in human MGC803 cells assessed as formation of apoptotic bodies at 1 to 5 uM after 24 hrs by Hoechst 33258 staining-based fluorescence microscopic analysis; format: functional, cell-based; procedure, shortened: as §3
[13] = test system: MGC-803; assay: Induction of apoptosis in human MGC803 cells assessed as decrease in BCL-2 protein levels at 1 to 5 uM after 24 hrs by Western blot analysis; format: functional, cell-based; procedure, shortened: as §2
[14] = test system: MGC-803; assay: Induction of apoptosis in human MGC803 cells assessed as increase in Bax protein levels after 24 by Western blot analysis; format: functional, cell-based; procedure, shortened: as §2
[15] = test system: MGC-803; assay: Antimigratory activity against human MGC803 cells assessed as reduction in wound healing at 1 uM by inverted microscopic method; format: functional, cell-based; conditions: TDE = time-dependent effect
Procedure, shortened: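 MGC803 in 24-well format were scratched with a 10 µL tip. Cells were then incubated with graded compound concentrations for the indicated times. Wound closure was photographed under an inverted microscope.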

[16] = test system: MGC-803; assay: Induction of apoptosis in human MGC803 cells assessed as chromatin shrinkage at 1 to 5 uM after 24 hrs by Hoechst 33258 staining-based fluorescence microscopic analysis; format: functional, cell-based; procedure, shortened: as §3
[17] = test system: MGC-803; assay: Induction of apoptosis in human MGC803 cells after 24 hrs by annexin V-FITC/propidium iodide staining-based assay; format: functional, cell-based
[18] = Selectivity index, ratio of IC50 for human GES-1 cells to IC50 for human MGC803 cells; format: functional
Procedure, shortened: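 SI equals IC50 in GES-1 divided by IC50 in MGC803. Both IC50s come from 72 h exposure in the MTT viability assay, with 3,000 cells/well plated 24 h before dosing. Each is the mean ± SD of three independent experiments.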

SMILES	pIC50 [1]	pIC50 [2]	pIC50 [3]	other results
CCCSc1nc(Nc2ccccc2)c2nc(Nc3ccccc3)sc2n1	4.92	4.45	4.61	–
CCCSc1nc(N2CCOCC2)c2nc(Nc3cccc4ccccc34)sc2n1	5.01	4.66	4.75	–
CCCCc1ccc(Nc2nc(SCCC)nc3sc(Nc4ccccc4)nc23)cc1	4.83	4.88	4.76	–
CCCSc1nc(N2CCSCC2)c2nc(Nc3ccccc3)sc2n1	4.89	4.55	4.91	–
c1ccc(CSc2nc(N3CCOCC3)c3nc(Nc4ccccc4)sc3n2)cc1	5.68	5.91	5.99	Activity [4]: 43.8%; inhibition at 3 µM [5]: 86%; Activity [6]: Active; Activity [7]: 11.5%; Activity [8]: Active; Activity [9]: 73.9%; Activity [10]: Active; pIC50 [11]: 4.41; Activity [12]: Active; Activity [13]: Active; Activity [14]: Dose-dependent effect; Activity [15]: Tde; Activity [16]: Active; Activity [17]: Dose-dependent effect; Ratio IC50 [18]: 37.8
CCCSc1nc(N2CCOCC2)c2nc(Nc3ccccn3)sc2n1	5.11	5.05	5.03	–
CCCSc1nc(N2CCOCC2)c2nc(Nc3ccccc3)sc2n1	5.38	5.02	5.24	–
CCCSc1nc(Nc2ccc(Cl)cc2)c2nc(Nc3ccccc3)sc2n1	4.92	4.69	4.90	–
O=c1[nH]cc(F)c(=O)[nH]1 [FLUOROURACIL]	4.90	5.09	–	–
CCCSc1nc(NCCc2cccs2)c2nc(Nc3ccccc3)sc2n1	5.00	4.75	4.95	–
CCCSc1nc(NC2CC2)c2nc(Nc3ccccc3)sc2n1	4.38	4.49	< 4.19	–
CCCSc1nc(NCCc2cc3ccccc3[nH]2)c2nc(Nc3ccccc3)sc2n1	5.02	4.79	5.16	–
CCCSc1nc(NCc2ccco2)c2nc(Nc3ccccc3)sc2n1	4.58	4.55	< 4.19	–
CCCSc1nc(N2CCN(Cc3ccccc3)CC2)c2nc(Nc3ccccc3)sc2n1	4.57	< 4.19	4.73	–
CCCSc1nc(N2CCOCC2)c2nc(Nc3ccccc3Cl)sc2n1	4.66	4.95	5.47	–
CCCSc1nc(Nc2ccc(OC)cc2)c2nc(Nc3ccccc3)sc2n1	4.69	4.51	< 4.19	–
CCCSc1nc(NCc2ccc(O)cc2)c2nc(Nc3ccccc3)sc2n1	5.03	4.76	4.66	–
